Experimental data pooled from the literature.
Protocols differ between the studies behind these lines.
Target: Ephrin type-A receptor 2 (EPHA2, Homo sapiens, UniProt P29317)

Cc1ccc(Nc2nccc(N(C)c3ccc4c(C)n(C)nc4c3)n2)cc1S(N)(=O)=O
inhibition (enzyme activity; inhibitor; 0.3 µM): -2%

CCCS(=O)(=O)Nc1ccc(F)c(C(=O)c2c[nH]c3ncc(-c4ccc(Cl)cc4)cc23)c1F
inhibition (enzyme activity; inhibitor; 1 µM): < 10%

Cc1cc(-n2nc(Cc3cc(F)cc(C(F)(F)F)c3)nc2C)ccc1C(N)=O
remaining binding (cell-free assay; competition with immobilised ligand; 1 µM): 100%

COc1cc2ncnc(Nc3ccc(Oc4ccccc4)c(C)c3C)c2cc1OC
inhibition (enzyme activity; inhibitor; 1 µM): 2%

CC(C)(C)c1nc(-c2cccc(NS(=O)(=O)c3c(F)cccc3F)c2F)c(-c2ccnc(N)n2)s1
remaining activity (enzyme activity; inhibitor; radiometric; 1 µM): 133%

O=C(Nc1cnn(-c2csc(C(=O)NC3COC3)c2)c1)Nc1c(F)cccc1Cl
remaining activity (enzyme activity; inhibitor; 5 µM): 97.9%

COc1ccc2c(c1)O[C@@H](c1ccc(OC)c(OC)c1)C[C@H]2NC(=O)C1(c2ccc3c(c2)OC(F)(F)O3)CC1
remaining binding (cell-free assay; competition with immobilised ligand; 1 µM): 95%

CC(C)(O)[C@H]1CC[C@H](Nc2ccc3ncc(-c4cccc(C(F)(F)F)c4)n3n2)CC1
remaining activity (enzyme activity; inhibitor; 1 µM): 93.9%

COc1ccc(COc2ccc(Cc3cnc(N)nc3N)cc2OC)cc1
remaining signal (cell-free assay; 0.5 µM): 107%

O=C(Nc1ccc(Oc2ccc(F)cc2)cc1)N1CCc2ncccc2[C@H]1c1ccc(F)cc1
remaining binding (cell-free assay; competition with immobilised ligand; 1 µM): 100%

Nc1nc(Nc2ccccc2)sc1C(=O)c1c(F)cccc1F
remaining activity (enzyme activity; inhibitor; 10 µM): 71%

COc1ccc2c(O[C@@H]3C[C@H]4C(=O)N[C@]5(C(=O)O)CC5/C=C\CCCCC[C@H](NC(=O)OC5CCCC5)C(=O)N4C3)cc(-c3csc(NC(=O)C(C)C)n3)nc2c1C (stereo partly shown)
remaining binding (cell-free assay; competition with immobilised ligand; 1 µM): 80%

Nc1ncnc2occ(-c3ccc(NC(=O)Nc4cc(C(F)(F)F)ccc4F)cc3)c12
remaining signal (cell-free assay; 20 µM): 0%

CNC(=O)c1cc(Oc2ccc(NC(=O)Nc3ccc(Cl)c(C(F)(F)F)c3)cc2)ccn1
inhibition (enzyme activity; inhibitor; 0.3 µM): 23%

O=C(CSc1nc2nccnc2c(=O)n1CCc1ccccc1)Nc1nccs1
inhibition (enzyme activity; inhibitor; 10 µM): 8%

CC1=C(C#N)[C@@H](c2ccc3[nH]nc(C)c3c2)C(C#N)=C(c2ccc(Cl)cc2)N1
remaining binding (cell-free assay; competition with immobilised ligand; 1 µM): 100%

Cc1ccc(NC(=O)c2ccc(C)c(C(F)(F)F)c2)cc1C#Cc1nn(C2CCC(O)CC2)c2ncnc(N)c12 (stereo not shown)
remaining signal (cell-free assay; 10 µM): -3%

C[C@@H]1CN(c2cc(-c3nn(C)c4ccc(OC5(C)CC5)cc34)ncn2)C[C@H](C)O1
remaining binding (cell-free assay; competition with immobilised ligand; 1 µM): 100%

Cn1c(=O)n(-c2ccc(C(C)(C)C#N)cc2)c2c3cc(-c4cnc5ccccc5c4)ccc3ncc21
remaining activity (enzyme activity; inhibitor; 10 µM): 110%

CS(=O)(=O)N1CCCC(NC(=O)[C@H](CCC2CCCCC2)NC(=O)c2ccc(CNc3ncnc4c3nnn4-c3ccccc3)cc2)C1 (stereo partly shown)
remaining binding (cell-free assay; competition with immobilised ligand; 0.1 µM): 100%

O=C(Nc1cnn(-c2csc(C(=O)NC3COC3)c2)c1)Nc1ccccc1Cl
remaining activity (enzyme activity; inhibitor; 5 µM): 101%

CCN(CC)CCNC(=O)c1c(C)[nH]c(/C=C2\C(=O)Nc3ccc(F)cc32)c1C
inhibition (enzyme activity; inhibitor; 10 µM): 52%

O=C1NC(c2ccccn2)Sc2ccccc21 (stereo not shown)
remaining binding (cell-free assay; competition with immobilised ligand; 1 µM): 100%

C[C@@H]1CCN(C(=O)CC#N)C[C@@H]1N(C)c1ncnc2[nH]ccc12
remaining signal (cell-free assay; 0.5 µM): 95.8%

CN(c1ncccc1CNc1nc(Nc2ccc3c(c2)CC(=O)N3)ncc1C(F)(F)F)S(C)(=O)=O
inhibition (enzyme activity; inhibitor; 1 µM): 29.7%

CCCOc1ccc(OC)c(F)c1C(=O)c1ccc(C(=O)N[C@@H]2CNC[C@H]2NC(=O)c2ccc3[nH]ncc3c2)cc1
remaining activity (enzyme activity; inhibitor; 10 µM): 69%

COc1cc2nccc(Oc3ccc(NC(=O)Nc4ccc(F)cc4F)c(F)c3)c2cc1OC
ΔTm (thermal stability; DSF; 10 µM): 5 to 10 °C

CCN(CC)c1ccc(C2=NNC(=O)CC2C)cc1[N+](=O)[O-] (stereo not shown)
remaining activity (enzyme activity; inhibitor; 10 µM): 97%

CC(C)(C)C(=O)c1sc(NC2CCCCC2)nc1N
remaining activity (enzyme activity; inhibitor; 10 µM): 106%

O=C1NC(=O)c2cc(Nc3ccc(F)cc3)c(Nc3ccc(F)cc3)cc21
remaining signal (cell-free assay; 0.5 µM): 94.3%

COc1cc(Nc2cnc(C#N)c(O[C@H](C)CN(C)C)n2)ncc1-c1cnn(C)c1
remaining activity (enzyme activity; inhibitor; radiometric; 1 µM): 59%
